Measured values collected from several papers.
Each line is one published result; the experiments were not run side by side.
CDK16: Cyclin-dependent kinase 16 (CDK16, Homo sapiens, UniProt Q00536)
CDK16 with cyclin Y: Cyclin-dependent kinase 16, with cyclin Y (CDK16, Homo sapiens, UniProt Q00536)

SMILES | target | read-out | mode | technique | concentration | measurement | value
CN([C@@H]1CCc2c(CC(=O)O)c3cc(S(C)(=O)=O)ccc3n2C1)S(=O)(=O)c1ccc(F)cc1 | CDK16 | cell-free assay | – | competition with immobilised ligand | 1 µM | remaining binding | 84%
CS(=O)(=O)Nc1cccc(-c2csc(NC(=O)CSc3nc4nccnc4c(=O)n3CCc3ccccc3)n2)c1 | CDK16 with cyclin Y | enzyme activity | inhibitor | – | 10 µM | inhibition | -1%
COc1cccc2c(NCc3ccccc3)nc(-n3c(N)nc4ccccc43)nc12 | CDK16 | target engagement in cells | inhibitor | chemoproteomics | 20 mM | inhibition | -2.7%
Nc1cnc(N2CCc3cc(S(=O)(=O)Nc4c(F)cc(Cl)cc4F)cc(N4CCCC4=O)c32)nc1 | CDK16 | cell-free assay | – | competition with immobilised ligand | 1 µM | remaining binding | 98%
CC(C)(C)c1nc2c(s1)c1nc(N)ncc1c1ccc(NS(=O)(=O)c3c(F)cccc3F)c(F)c12 | CDK16 with cyclin Y | enzyme activity | inhibitor | radiometric | 1 µM | remaining activity | 87%
Cc1ccc(C(=O)Nc2ccc(CN3CCN(C)CC3)c(C(F)(F)F)c2)cc1C#Cc1cnc2cccnn12 | CDK16 | enzyme activity | inhibitor | – | 23.5 nM | remaining activity | 77%
Cn1c2c(Cl)c(Cl)ccc2c2cn[nH]c(=O)c21 | CDK16 | thermal stability | – | DSF | 10 µM | ΔTm | 0.8 °C
CNC(=O)Nc1ccc2c(c1)CC[C@@]21OC(=O)N(CC(=O)N(Cc2ccc(F)cc2)[C@@H](C)C(F)(F)F)C1=O | CDK16 | cell-free assay | – | competition with immobilised ligand | 1 µM | remaining binding | 75%
CCN1CCC2(CC1)NC(=O)c1c(c3ccc(Cl)c(Cl)c3n1C)C2C#N (racemic) | CDK16 | thermal stability | – | DSF | 10 µM | ΔTm | 0 °C
CO[C@@H](C)c1c(Nc2ccc([C@@H](N(C)C(=O)C3CCS(=O)(=O)CC3)C(F)(F)F)cc2)cnc2cc(Cl)nn12 | CDK16 | cell-free assay | – | competition with immobilised ligand | 1 µM | remaining binding | 72%
Cn1c2c(c3ccc(Cl)c(Cl)c31)C(C#N)C(C)(C)NC2=O (stereo not drawn) | CDK16 | thermal stability | – | DSF | 10 µM | ΔTm | 0.7 °C
c1ccc(CNc2nc(N3CCOc4ccccc43)nc3c2CCCC3)cc1 | CDK16 | target engagement in cells | inhibitor | chemoproteomics | 20 mM | inhibition | 2.9%
